Sampled rows, rich in hits. Any-hit rate of the full collection: about 1.9%.
PHOSPHO1 block = PubChem AID 1565; Phosphoethanolamine/phosphocholine phosphatase (Homo sapiens), Q8TCT1; recombinant PHOSPHO1, absorbance phosphatase assay; inhibition, % at 13.3 µM; 1.1% of 290,000 active; in the data active means inhibition above about 60%
IDE act = human IDE activators in live cells, primary screen, fluorescence polarization, HEK cells, FAbeta-B substrate; activation, % at 5.96 µM; FAbeta-B cleavage; 0% vehicle, 100% cell-free pure enzyme wells; Insulin-degrading enzyme (Homo sapiens), P14735; 0.073% of 340,000 active;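 active means activation above the mean of all tested compounds plus 3 SD, set per screening campaign, cut at about 17% in these data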
proCasp3 act = activators of human procaspase-3 D3A mutant, primary screen, biochemical, absorbance, PC-3 D3A mutant, single concentration. Caspase-3 (Homo sapiens), P42574. recombinant procaspase-3 D3A, Ac-DEVD-pNA absorbance 405 nm. activation, % at 8.5 µM. 0.11% of 330,000 active. AID 463141, 2010;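 active means activation above the mean of all tested compounds plus 3 SD, cut at about 21% in these data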;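 further: 0% = DMSO alone and 100% = DMSO wells spiked with extra 5 µM PC-3 D3A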
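Assay system – Procaspase-3 D3A mutant, all three cleavage aspartates alanine · Controls – DMSO-only low control, 5 µM PC-3 D3A high control · Schedule – 1 h compound preincubation, 2 h substrate hydrolysis at 25 °C · Signal – 405 nm absorbance of p-nitroaniline, reads at 0 and 120 min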
IDE inh = human IDE inhibitors in live cells, primary screen, fluorescence polarization, HEK cells, FAbetaB substrate. Insulin-degrading enzyme (Homo sapiens), P14735. FAbetaB cleavage. inhibition, % at 5.59 µM. 0.41% of 320,000 active. AID 434962, 2010;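 active means percent inhibition above the average of all tested compounds plus 3 SD, set per screening campaign, cut at about 16% in these data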;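 further: IDE supplied by intact live HEK cells; FP after avidin binding of uncleaved biotin substrate so inhibition keeps polarization high; 0% = DMSO wells and 100% = 60 µM reference IDE inhibitor Ii1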
proCasp7 act = procaspase-7 activators, primary screen, counter-screen for procaspase-3 activator project, biochemical, absorbance, HTS, human; activation, % at 8.5 µM; Caspase-7 (Homo sapiens), P55210; 0.093% of 330,000 active; recombinant procaspase-7, Ac-DEVD-pNA absorbance 405 nm; D23A/D198A/D206A triple mutant, cannot self-cleave; scale: DMSO 0, 5 µM enzyme 100;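 active means percent activation above the screen-wide mean plus 3 SD, cut at about 25% in these data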
Target sequence (P55210 whole entry D23A/D198A/D206A): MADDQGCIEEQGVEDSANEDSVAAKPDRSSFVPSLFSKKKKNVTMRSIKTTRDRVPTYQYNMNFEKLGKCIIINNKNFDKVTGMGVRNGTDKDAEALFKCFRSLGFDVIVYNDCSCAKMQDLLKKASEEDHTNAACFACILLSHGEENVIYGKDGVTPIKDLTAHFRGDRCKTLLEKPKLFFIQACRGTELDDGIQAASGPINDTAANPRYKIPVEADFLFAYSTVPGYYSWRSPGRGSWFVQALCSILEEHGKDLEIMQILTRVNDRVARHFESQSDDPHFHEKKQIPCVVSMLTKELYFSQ
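System: Procaspase-7 triple mutant (PC-7 D3A); measure: % activation from two-timepoint absorbance difference, scaled to controls; times: 1 h compound preincubation, 2 h substrate cleavage, 25 °C; also added: Ac-DEVD-pNA substrate, 400 µM as added; measured by: Epi-absorbance of released pNA at 405 nm, two timepoints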
UBC13 inh = UBC13 polyubiquitin chain formation inhibitors, primary screen, biochemical, TR-FRET, uHTS. 0.47% of 330,000 active. inhibition, % at 20 µM. Ubiquitin-conjugating enzyme E2 N (Homo sapiens), P61088; in the data active means inhibition above about 45%, passing the limit was not always enough
Target sequence (P61088 whole entry, looked up): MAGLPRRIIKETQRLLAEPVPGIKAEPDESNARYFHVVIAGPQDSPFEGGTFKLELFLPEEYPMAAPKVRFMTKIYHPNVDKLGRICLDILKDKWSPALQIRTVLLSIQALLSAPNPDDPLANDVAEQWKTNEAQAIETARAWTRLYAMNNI
Numbers without * were called inactive; ? = inconclusive; . = no result shown.

SMILES	PHOSPHO1 block	IDE act	proCasp3 act	IDE inh	proCasp7 act	UBC13 inh
CCn1c(SCC(=O)c2ccc3ccccc3c2)nnc1-c1ccco1	73*	0	9	8	-4	-8
CCN1CCN(CCNC(=O)c2ccc(/C=C3/Sc4ccccc4N(Cc4cccc(Cl)c4)C3=O)cc2)CC1	-23	38*	-8	6	-2	23
CCn1c(=O)c(C(=O)CN2c3ccccc3CC2C)c(N)n(Cc2ccccc2)c1=O (stereo unspecified)	-19	1	-9	4	-2	-8
CC(=O)Nc1ccc(S(=O)(=O)Nc2ccccn2)cc1	-16	2	-5	-3	2	-6
CCc1c(C#N)c(SCCC(=O)Nc2ccc(OC)cc2)nc2c1C(=O)CC(C)(C)C2	-4	0	-7	3	-1	-3
C#CCOCCOCCOCCNc1nc(N2CCN(C(=O)CCCCCCCCCCNC(=O)Cn3cc(C[C@@H](C)O)nn3)CC2)nc(N2CCN(C(=O)CCCCCCCCCCNC(=O)[C@H](CCCCN)n3cc(C[C@@H](C)CC)nn3)CC2)n1	.	30*	7	-4	-4	122*
Cc1cccc(N2CSC3=C(C#N)C(c4ccc(C)o4)CC(=O)N3C2)c1 (stereo unspecified)	76*	.	-12	0	-30	18
C=CCn1c(-c2cc(OC)cc(OC)c2)n[nH]c1=S	97*	-5	1	-1	-8	-6
Cc1nn(Cc2n[nH]c(=S)n2Cc2ccccc2)c(C)c1Cl	99*	4	-10	13	-16	-1
O=C(CN1CCOCC1)N/N=C/c1ccccc1	60*	3	-3	-5	5	-12
O=C(O)CCCC[C@@H]1SC[C@@H]2NC(=O)N[C@@H]21	.	64*	6	-29	11	0
CSc1nc(N2CCOCC2)c2c(c1C#N)CC(C)(C)OC2	12	-6	0	0	2	29
Nc1ccc2ccc(O)cc2c1	.	3	.	.	.	.
CC(=O)c1ccccc1OCC(O)CN1CCN(c2ccccn2)CC1 (stereo unspecified)	13	6	-5	-1	-3	-4
CCCC(=O)N(c1ccc2oc(=O)sc2c1)S(=O)(=O)c1cccs1	95*	-13	-27	8	-30	0
CCOC(=O)C1=C(CSc2nc(C)cc(C)c2C#N)OC(N)=C(C#N)C1c1ccccc1 (stereo unspecified)	91*	2	-20	7	-11	-5
O=C(CSc1nnc(-c2ccc(S(=O)(=O)N3CCCC3)cc2)n1CC1CCCO1)NC1CC1 (stereo unspecified)	84*	5	-3	0	0	4
COc1cc(/C=N/n2c(-c3ccccc3)n[nH]c2=S)ccc1O	103*	-1	3	3	-6	-4
O=C(O)CSc1nc2ccccc2s1	2	5	4	2	0	14
CCOc1cc(N2CCOCC2)c(OCC)cc1NC(=O)c1nn(CC)c(=O)c2ccccc12	.	6	-4	-6	9	-4
CCOc1ccc(S(=O)(=O)Nc2cc(Sc3ncn[nH]3)c3oc(=O)sc3c2)cc1	103*	.	-26	8	-31	-9
O=C(CCNS(=O)(=O)c1ccc2ccccc2c1)NCCOc1ccccc1	.	-1	.	.	.	1
CCC1(c2ccc(F)cc2)NC(=O)N(CC(=O)NCC(=O)Nc2cccc(C)c2C)C1=O (stereo unspecified)	.	6	2	-3	7	-4
CC(=O)c1ccc(N2CCN(C(=O)c3cccs3)CC2)c(F)c1	24	-1	-4	8	0	0
CCOC(=O)C1CCCN(S(=O)(=O)c2cc3[nH]c(=O)c(=O)[nH]c3cc2C)C1 (stereo unspecified)	-19	-5	6	2	3	7
SMILES	PHOSPHO1 block	IDE act	proCasp3 act	IDE inh	proCasp7 act	UBC13 inh
Cc1cc(C)c(NC(=O)CNC(=O)CN(C)Cc2ccc(Br)s2)c(C)c1	.	1	3	1	-1	12
N#Cc1c(N)sc2c1CCCCCC2	80*	-9	-18	2	-20	-3
Cc1cc2cc(C(c3nnnn3C3CCCC3)N(Cc3cccnc3)Cc3ccco3)c(=O)[nH]c2cc1C (stereo unspecified)	83*	-4	2	1	-3	24
COC(=O)C(C(=O)OC)c1ncccc1[N+](=O)[O-]	43	18*	2	-3	10	3
NC(=O)c1c(NC(=O)c2ccc(S(=O)(=O)N3CCOCC3)cc2)sc2c1CCCCC2	-22	-6	-8	3	-6	7
COc1ccc(C2NCCc3c2[nH]c2ccccc32)cc1COc1ccc(F)cc1 (stereo unspecified)	-2	4	-2	-2	-6	47*
O=C(O)Cn1nc2c3c(cccc3c1=O)-c1ccccc1-2	1	3	-2	3	-1	6
O=C(CSc1nc2cc(S(=O)(=O)N3CCOCC3)ccc2o1)Nc1c(F)cccc1F	-164	7	-15	0	-10	-14
Cc1cccc(Nc2ncnc3c2cnn3C)c1	41	-15	2	8	14	-7
CCc1nnc(NC(=O)CSc2nc3ccccc3s2)s1	-7	6	2	0	0	-1
COc1ccc(CCN2C(=O)NC(NS(=O)(=O)c3ccccc3)(C(F)(F)F)C2=O)cc1OC (stereo unspecified)	22	0	3	-3	6	2
C/C=C(\C)C(=O)NCCN1C2=NC[C@H](Cc3ccccc3)N2C[C@@H]1Cc1ccc(OC)cc1	.	1	-2	-1	-2	22
O=C(O)c1cc(-c2ccc(/C=C3/SC(=S)N(Cc4ccccc4)C3=O)o2)ccc1Cl	65*	-10	.	.	.	.
CCN1CCN(C(=O)N(CC(=O)Nc2ccc(C(N)=O)cc2)S(=O)(=O)c2ccc(C)cc2)CC1	.	3	.	.	.	-14
COc1ccc([C@H]2CC(=O)C=C(c3ccc4ncccc4c3)C2)cc1OC	.	0	-2	1	-15	0
Cc1cc(C(=O)OCC(=O)Nc2cccc([N+](=O)[O-])c2)c(C)o1	.	0	10	1	0	3
COc1cccc(-n2c(COc3ccc(C)cc3)nnc2SCC(=O)O)c1	74*	-1	4	2	7	?
COC(=O)c1cc(S(=O)(=O)NCc2ccc3c(c2)OCO3)cn1C	64*	7	7	0	7	3

Screens deposited in PubChem BioAssay by several laboratories.
